Active and inactive are the calls of the source. No cut-off for these calls is given here.
Tests used:
[1] = test system: Breast carcinoma cell; experiment: Antiproliferative activity against patient derived inflammatory breast cancer cell spheroids assessed as reduction in cell viability at 2.5 uM incubated for 3 hrs by ki-67 staining based fluorescence microscopic analysis; assay type: functional; conditions: Homo sapiens
In short: (§1)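 Spheroids were embedded in Matrigel plugs (Matrigel:spheroids in medium 2:1) on coverslips and set for 30 min at 37 °C. They were exposed to 2.5 μM or DMSO for 3 h, with brightfield checks of edge loss. Plugs were fixed in 4% PFA 30 min RT, permeabilized with 2% Triton X-100 15 min, and blocked with 3% goat serum 30 min. Staining used Alexa488 anti-Ki67 (1:10) and anti-cPARP (1:100), 4 °C 24 h, then Cy5 anti-rabbit (4 µg/ml), 4 °C 24 h, and DAPI mountant. ApoTome z-stack fluorescence imaging followed.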

[2] = test system: Breast carcinoma cell; experiment: Induction of apoptosis in patient derived inflammatory breast cancer cell spheroids assessed as increase in loss of well-circumscribed spheroid edge at 2.5 uM incubated for 3 hrs by bright field microscopic analysis; assay type: functional, cell-based; conditions: Homo sapiens; in short: as §1
[3] = test system: Breast carcinoma cell; experiment: Induction of apoptosis in patient derived inflammatory breast cancer cell spheroids assessed as increase in pyknotic nuclei at 2.5 uM incubated for 3 hrs by DAPI staining based fluorescence microscopic analysis; assay type: functional; conditions: Homo sapiens; in short: as §1
[4] = test system: Breast carcinoma cell; experiment: Cytotoxicity against patient derived inflammatory breast cancer cell spheroids assessed as increase in spheroid dissolution at 2.5 uM incubated for 24 hrs by bright field microscopic based Spheroids MARY-X assay; assay type: functional, Homo sapiens
In short: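 MARY-X spheroids (40–100 μm) grown in MEM + 10% heat-inactivated FBS, penicillin/streptomycin, 37 °C, 5% CO2. Plated at 30–50 spheroids/well and exposed in replicates to 2.5 μM or DMSO vehicle for 24 h. Brightfield imaging scored deviation from the well-circumscribed spheroid edge, graded as no, low, moderate or complete response.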

[5] = test system: Breast carcinoma cell; experiment: Cytotoxicity against patient derived inflammatory breast cancer cell spheroids assessed as increase in spheroid dissolution incubated for 24 hrs by bright field microscopic based Spheroids MARY-X assay; assay type: functional; conditions: Homo sapiens
In short: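 MARY-X spheroids (40–100 μm; MEM, 10% heat-inactivated FBS, antibiotics, 37 °C, 5% CO2) were seeded at 30–50/well. Treated in replicates for 24 h with nine concentrations, 0.25–2.25 μM in 0.25 μM steps made by serial dilution, or DMSO. ImageJ circularity from brightfield images gave dose-response curves, from which IC50 was fitted.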

[6] = test system: Breast carcinoma cell; experiment: Induction of apoptosis in patient derived inflammatory breast cancer cell spheroids assessed as localization of cleaved PARP at 2.5 uM incubated for 3 hrs by c-PARP staining based fluorescence microscopic analysis; assay type: functional; conditions: Homo sapiens; in short: as §1
[7] = test system: Breast carcinoma cell; experiment: Cytotoxicity against patient derived inflammatory breast cancer cell spheroids assessed as increase in spheroid dissolution incubated for 24 hrs by propidium iodide/Acridine orange staining based dual-fluorescence viability assay; assay type: functional; conditions: Homo sapiens
[8] = test system: Breast carcinoma cell; experiment: Potency index, ratio of IC50 for taxol to IC50 for test compound for cytotoxicity against patient derived inflammatory breast cancer cell spheroids assessed as increase in spheroid dissolution incubated for 24 hrs by propidium iodide/Acridine orange staining based dual-fluorescence viability assay; assay type: functional, Homo sapiens

| SMILES | Activity [4] [%] | IC50 [5] [nM] | Activity ([4]; Homo sapiens) | further results |
| --- | --- | --- | --- | --- |
| COCOc1cc(O)c2c(c1)OC13C(=CC4CC1C(C)(C)OC3(CC=C(C)C)C4=O)C2=O (centres undefined) | 100 | 380 |  | Activity [1]: Active; Activity [2]: Active; Activity [3]: Active; Activity [6]: Active |
| CC(=O)O[C@H]1C(=O)[C@@]2(C)[C@H]([C@H](OC(=O)c3ccccc3)[C@]3(O)C[C@H](OC(=O)[C@H](O)[C@@H](NC(=O)c4ccccc4)c4ccccc4)C(C)=C1C3(C)C)[C@]1(OC(C)=O)CO[C@@H]1C[C@@H]2O [PACLITAXEL] |  |  |  | IC50 [7]: 7800 nM |
| CC(C)=CCC12OC(C)(C)C3CC(C=C4C(=O)C5=C(OC431)C(=O)C=CC5=O)C2=O (centres undefined) |  |  | inactive |  |
| COCCOCCOCCOc1cc(O)c2c(c1)OC13C(=CC4CC1C(C)(C)OC3(CC=C(C)C)C4=O)C2=O (centres undefined) |  |  | Active |  |
| CC(C)=CCC12OC(C)(C)C3CC(C=C4C(=O)c5c(O)cc(O)cc5OC431)C2=O (centres undefined) |  |  | inactive |  |
| COCCOCCOCCOc1ccc2c(c1)OC13C(=CC4CC1C(C)(C)OC3(CC=C(C)C)C4=O)C2=O (centres undefined) |  |  | Active |  |
| CC(C)=CCC[C@]1(C)C=Cc2c(O)c3c(c(CC=C(C)C)c2O1)O[C@]12C(=C[C@@H]4C[C@H]1C(C)(C)O[C@@]2(C/C=C(/C)C(=O)O)C4=O)C3=O [GAMBOGIC ACID] |  |  |  | Ratio IC50 [8]: 20; IC50 [7]: 420 nM |
| COCCOCCOCCOc1cccc2c1C(=O)C1=CC3CC4C(C)(C)OC(CC=C(C)C)(C3=O)C14O2 (centres undefined) |  |  | Active |  |
| CC(C)=CCC12OC(C)(C)C3CC(C=C4C(=O)c5ccccc5OC431)C2=O (centres undefined) | 100 | 630 |  |  |
| COc1ccc(OC)c2c1OC13C(=CC4CC1C(C)(C)OC3(CC=C(C)C)C4=O)C2=O (centres undefined) |  |  | inactive |  |
| CC(C)=CCC12OC(C)(C)C3CC4(Oc5cc(F)cc(F)c5C(=O)C4=CC31)C2=O (centres undefined) | 100 | 890 |  |  |
| CC(C)=CCC12OC(C)(C)C3CC(C=C4C(=O)c5c(O)cccc5OC431)C2=O (centres undefined) | 100 | 510 |  | Activity [1]: Active; Activity [2]: Active; Activity [3]: Active; IC50 [7]: 660 nM; Activity [6]: Active |
| CC(C)=CCC12OC(C)(C)C3CC(C=C4C(=O)c5ccc(O)cc5OC431)C2=O (centres undefined) |  |  | inactive |  |
| COCCOCCOCCOc1cc(OCCOCCOCCOC)c2c(c1)OC13C(=CC4CC1C(C)(C)OC3(CC=C(C)C)C4=O)C2=O (centres undefined) |  |  | Active |  |
| CC(C)=CCC12OC(C)(C)C3CC(C=C4C(=O)c5c(F)cc(F)cc5OC431)C2=O (centres undefined) | 100 | 1120 |  | Activity [1]: Active; Activity [2]: Active; Activity [3]: Active; Activity [6]: Active |

— ChEMBL document CHEMBL4340518, “Synthesis, structure-activity relationship and in vitro pharmacodynamics of A-ring modified caged xanthones in a preclinical model of inflammatory breast cancer” (Eur J Med Chem, 2019)
